High-throughput results from PubChem BioAssay.
GSK3beta inhib – blocks human GSK3beta kinase activity; activity score (negative = inhibition), % at 10 µM; GST-GSK3beta kinase, ADP-Glo luminescence, 60 min; hits give low values; P49841; AID 2097; 300,000 tested, 0.038% active;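 active = more than half of replicate wells score below -50%, meaning over 50% inhibition versus plate controls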;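 note: 0% = median DMSO wells and -100% = median GW8510 positive control wells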
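test system = GST-tagged human GSK3beta kinase, cell-free | reagent = 25 µM ATP with peptide substrate | dosing = one dose of 10 µM per compound | schedule = 60 min reaction, RT | detection = luminescent ADP-Glo measurement of ADP formed | control set = DMSO neutral wells and GW8510 at 20 µM as positive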
STK33 inh – blocks human STK33 kinase activity; Q9BYT3; purified STK33, MBP phosphorylation, ADP-Glo luminescence; inhibition, % at 10 µM; 320,000 tested, 0.073% active; AID 2661;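 active = inhibition at or above 25%, using the most active replicate where run in duplicate; inactive = inhibition below 25%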
GSK3 alpha inh – blocks human GSK-3 alpha kinase. P49840. ADP-Glo luminescence, 60 min. inhibition, % at 10 µM. 320,000 tested, 0.1% active;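 active = more than half of replicates show inhibition above 20%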;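 note: GST-tagged GSK-3 alpha with peptide substrate and 25 µM ATP; 0% = DMSO neutral wells and 100% = GW8510 positive control wells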
DYRK1A inh – Dyrk1A (rat) kinase inhibition | inhibition, % at 12.5 µM | 310,000 tested, 0.43% active | AID 504441 | Q63470 | ADP-Glo luminescence, NFATc1 peptide; in the data active = inhibition above about 50%;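 note: plate controls were vehicle with enzyme for no effect and no enzyme for full effect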
Dyrk1A artifact – ADP-Glo luciferase interference, Dyrk1A counter-screen | shares compounds with DYRK1A inh | ADP-Glo luciferase artifact assay, no Dyrk1A, luminescence | AC50, µM (titrated, usually from 12 µM), inactives show at the top dose activity change, negative = inhibition | 1,300 tested, under 10 active;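 active = fitted half-maximal dose AC50 no more than ten times the top valid tested dose, with luminescence dropping as dose rises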
Active calls of the source: *; nt = not tested or not shown; ! = repeats disagree. Many of the other results were omitted from the sample, so hits are more common in it than they were.

SMILES | GSK3beta inhib | STK33 inh | GSK3 alpha inh | DYRK1A inh | Dyrk1A artifact
CCN(CC)CCN=Cc1c(O)n(C2CCCCCC2)c(=O)[nH]c1=O | -4 | 1 | 13 | 0 | nt
NC(=O)c1c(Br)n(C2OC(CO)C(O)C2O)c2ncnc(N)c12 (centres undefined) | nt | nt | nt | 65* | 7%
CCn1nc(-c2ccccc2)nc2c(=O)n(C)c(=O)nc1-2 | -32 | 3 | 20 | 68* | nt
O=C(COC(=O)Cc1ccccc1)Nc1nnc(-c2ccccc2)o1 | 4 | -2 | -2 | 10 | nt
O=C(O)CC1OCC=C2CN3CCC45C6=CC(=O)C(=O)C([N+](=O)[O-])=C6NC4C1C2CC35 (centres undefined) | -1 | 4 | 7 | 56* | 10%
CC(C)(C)c1cc(OC(=O)Cc2ccccc2)ccc1O | 3 | -2 | -3 | 12 | nt
N#Cc1c(Br)n(C2OC(CO)C(O)C2O)c2ncnc(N)c12 (centres undefined) | nt | nt | nt | 75* | 7%
NC(=O)c1cn(C2OC(CO)C(O)C2O)c2ncnc(N)c12 (centres undefined) | 0 | 13 | 72* | 88*! | 7%
O=c1[nH]c(=O)n(C2CCCCC2)c(O)c1C=NCCCn1ccnc1 | 2 | -1 | 67* | 7 | nt
CN1/C(=C\C=C\C2=[N+](C)c3ccc4ccccc4c3C2(C)C)C(C)(C)c2ccccc21 | nt | 26* | 71* | nt | nt
COc1cc2c(cc1O)CC1c3c(cc(O)c(OC)c3-2)CCN1C (centres undefined) | -1 | 7 | 14 | 70* | 11%
CCCNC(=O)N1[C@H]2CC[C@@H]1C(C(=O)OC)=C(c1ccc(OC(F)(F)F)cc1)C2 | nt | -1 | 0 | 2 | nt
CC1(C)CC(N(CCc2ccccc2)Cc2ccccc2)CCO1 (centres undefined) | 1 | -1 | -2 | 4 | nt
CC(=NCCCn1ccnc1)c1c(O)n(-c2ccccc2)c(=O)[nH]c1=O | -11 | 0 | 23 | nt | nt
CC(=NCCCn1ccnc1)c1c(O)n(C2CCCCC2)c(=O)[nH]c1=O | 1 | -1 | 67* | 0 | nt
N#Cc1cn(C2OC(CO)C(O)C2O)c2ncnc(N)c12 (centres undefined) | nt | nt | nt | 2 | nt
Cc1cc(C)nc(-n2c(C)nc3cc(Cl)ccc3c2=O)c1 | 1 | 0 | -1 | 1 | nt
C[C@]1(O)CCC2C3CC[C@H]4C[C@@H](OC(=O)CNC(=O)CN)CC[C@]4(C)C3CC[C@@]21C (some centres undefined) | nt | -1 | 2 | nt | nt
Cc1nc2c(=O)n(C)c(=O)nc-2n(C)n1 | -23 | -2 | 7 | 76* | 9%
O=C(O)CC1OCC=C2CN3CCC45c6ccccc6NC4C1C2CC35 (centres undefined) | -1 | 0 | 5 | 3 | nt
